Assay results pooled from the literature.
Lines come from different studies, so protocols differ.
Target: MAP kinase-activated protein kinase 2 (MAPKAPK2, Homo sapiens, UniProt P49137)

SMILES	test	conditions	quantity	value
Cc1nn(C)cc1-c1nc2c(N3CCN(Cc4ccc(Cl)cc4)CC3)c(Cl)cnc2[nH]1	binding, competition with immobilised ligand	1 µM	remaining binding	100%
COc1ncccc1-c1cnn2ccc(N3CCN(C(=O)OC(C)C)CC3)nc12	binding, competition with immobilised ligand	1 µM	remaining binding	100%
Cn1cncc1[C@@](O)(COc1ccc(C#N)cc1-c1ccc(OC(F)(F)F)cc1)c1ccc(C#N)cc1	cell-free assay, competition with immobilised ligand	1 µM	remaining binding	61%
CC(C)(C)c1cc(C=C(C#N)C#N)cc(Br)c1O	enzyme activity, inhibitor	0.5 µM	remaining activity	92.3%
C#Cc1n[nH]c2c(-c3cn(C(C)c4ccccn4)c(=O)[nH]c3=O)cc(F)cc12 (centres unmarked)	enzyme activity, inhibitor	1 µM	inhibition	13.1%
Cn1cc(-c2cc(F)cc(N3CCn4c(cc5c4CCCC5)C3=O)c2CO)cc(Nc2ccc(N3CCN(C4COC4)CC3)cn2)c1=O	enzyme activity, inhibitor	0.1 µM	inhibition	5%
O=c1[nH]c2ccccc2n1C1CCN(Cc2ccc(-c3[nH]c4cc5ncnc5cc4nc3-c3ccccc3)cc2)CC1	cell-free assay	0.5 µM	remaining signal	98.7%
Nc1ncc(-c2nc(N3CCOCC3)nc(N3CCOCC3)n2)c(C(F)F)n1	binding, competition with immobilised ligand	10 µM	remaining binding	85%
COc1cc(Cl)c(C(=O)N[C@@H](CN[C@H]2CC[C@@H](N)CC2)Cc2ccc(C#N)cc2)cc1-c1ccc(CN[C@H](C)c2ccc(C)cc2)o1	enzyme activity, inhibitor	1 µM	remaining activity	107%
COc1cc(Nc2ncc(F)c(Nc3ccc4c(n3)NC(=O)C(C)(C)O4)n2)cc(OC)c1OC	binding	10 µM	inhibition	0%
Cn1cc(-c2cccc(N3CCc4c(sc5c4CC(C)(C)C5)C3=O)c2CO)cc(Nc2ccncn2)c1=O	enzyme activity, inhibitor	1 µM	inhibition	-5%
